# Key:
# HCT-116 [1] = assay: Cytotoxicity against human HCT116 cells assessed as reduction in cell viability after 48 hrs by WST8 assay; format: functional, cell-based; details: HCT-116, 48 h
# Method in brief: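 HCT-116 cells grown in RPMI 1640 with 10% FBS and penicillin/streptomycin, plated near-confluent at 5 × 10^3 cells/well and left 24 h at 37 °C, 5% CO2. Compounds (DMSO stocks 0.01–100 μM) added to give final 0.1–1000 nM, 1% DMSO vehicle. After 48 h, WST-8 added for 2 h, absorbance read at 450 nm (reference 595 nm), vehicle taken as 100%. IC50 by probit analysis; three independent experiments.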
# MCF7 = assay: Growth inhibition of human MCF7 cells after 72 hrs by Cell-Titer Glo assay; format: functional; details: MCF7, 72 h
# Method in brief: (§1)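 Cells seeded in 384-well plates at 1–3 × 10^3 cells/well and grown 24 h at 37 °C, 5% CO2. Compounds added at final 0.03 nM to 1 μM (10-point), DMSO vehicle at most 0.25%.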
# MKN-74 = assay: Growth inhibition of human MKN74 cells after 72 hrs by Cell-Titer Glo assay; format: functional; details: MKN-74, 72 h; method in brief: as §1
# U-87 MG = assay: Growth inhibition of human U87MG cells after 72 hrs by Cell-Titer Glo assay; format: functional, U-87MG ATCC; method in brief: as §1
# 786-0 = assay: Growth inhibition of human 786-O cells after 72 hrs by Cell-Titer Glo assay; format: functional; details: 786-0, 72 h; method in brief: as §1
# BXPC-3 = assay: Growth inhibition of human BxPC3 cells after 72 hrs by Cell-Titer Glo assay; format: functional; details: BXPC-3, 72 h; method in brief: as §1
# [2] = Growth inhibition of human HEC6 cells after 72 hrs by Cell-Titer Glo assay; format: functional; details: HEC-6, 72 h; method in brief: as §1
# Huh-7 = assay: Growth inhibition of human HuH7 cells after 72 hrs by Cell-Titer Glo assay; format: functional; details: Huh-7, 72 h; method in brief: as §1
# HCT-116 [3] = assay: Growth inhibition of human HCT116 cells after 72 hrs by Cell-Titer Glo assay; format: functional; details: HCT-116, 72 h; method in brief: as §1
# A549 = assay: Growth inhibition of human A549 cells after 72 hrs by Cell-Titer Glo assay; format: functional; details: A549, 72 h; method in brief: as §1
# SK-OV-3 = assay: Growth inhibition of human SKOV3 cells after 72 hrs by Cell-Titer Glo assay; format: functional; details: SK-OV-3, 72 h; method in brief: as §1
# [4] = Drug metabolism in mouse liver microsomes after 35 mins in presence of NADPH by LC-MS/MS analysis; format: ADME, microsome; details: read-out: Drug metabolism
# Method in brief: (§2)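 Pooled liver microsomes at 0.1 mg/mL protein with 3.25 mmol/L β-NADPH in 125 mmol/L phosphate buffer. Compound at 100 nmol/L, added in CH3CN. Incubated 37 °C for 35 min, stopped with methanol, held at −20 °C for 30 min, then centrifuged. Parent compound loss measured by LC-MS/MS; duplicate incubations.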
# [5] = Drug metabolism in human liver microsomes after 35 mins in presence of NADPH by LC-MS/MS analysis; format: ADME, microsome; details: read-out: Drug metabolism; method in brief: as §2
smiles,measurement,setting,value
CC[C@H](C)[C@H]1C(=O)N2CCC[C@H]2C(=O)O[C@H](C(C)(C)C)C[C@@H](C)C[C@H](O)[C@H](C)C(=O)N2CCC(CC2)C(=O)N[C@@H](Cc2ccc(OC)cc2)C(=O)N(C)[C@@H](CC(C)C)C(=O)N1C,IC50,HCT-116 [1],360 nM
CC[C@H](C)[C@H]1C(=O)N2CCC[C@H]2C(=O)O[C@H](C(C)(C)C)C[C@@H](C)C[C@H](O)[C@H](C)C(=O)N2CCC(CC2)C(=O)N[C@@H](Cc2ccc(OC)cc2)C(=O)N(C)CC(=O)N1C,IC50,HCT-116 [1],850 nM
CC[C@H](C)[C@H]1C(=O)N2CCC[C@H]2C(=O)O[C@H](C(C)(C)C)C[C@@H](C)C[C@H](O)[C@H](C)C2=N[C@@H](/C=C(\C)C(=O)N[C@@H](Cc3ccc(OC)cc3)C(=O)N(C)[C@@H](C)C(=O)N1C)CS2 [APRATOXIN A],GI50,MCF7,> 1000 nM
same,GI50,MKN-74,9.7 nM
same,GI50,U-87 MG,18 nM
same,GI50,786-0,41 nM
same,GI50,BXPC-3,4.9 nM
same,GI50,[2],39 nM
same,GI50,Huh-7,7.2 nM
same,GI50,HCT-116 [3],11 nM
same,IC50,HCT-116 [1],2.8 nM
same,GI50,A549,6.4 nM
same,GI50,SK-OV-3,31 nM
CO[C@@]12[C@H](COC(N)=O)C3=C(C(=O)C(C)=C(N)C3=O)N1C[C@@H]1N[C@@H]12 [MITOMYCIN],GI50,MCF7,2500 nM
same,GI50,MKN-74,1700 nM
same,GI50,U-87 MG,1800 nM
same,GI50,786-0,210 nM
same,GI50,BXPC-3,380 nM
same,GI50,[2],1400 nM
same,GI50,Huh-7,2000 nM
same,GI50,HCT-116 [3],200 nM
same,GI50,A549,80 nM
same,GI50,SK-OV-3,100 nM
CC[C@H](C)[C@H]1C(=O)N2CCC[C@H]2C(=O)O[C@H](C(C)(C)C)C[C@@H](C)C[C@H](O)[C@H](C)C(=O)N2CCC(CC2)C(=O)N[C@@H](Cc2ccc(OC)cc2)C(=O)N(C)[C@@H](Cc2ccccc2)C(=O)N1C,IC50,HCT-116 [1],1600 nM
CC[C@H](C)[C@H]1C(=O)N2CCC[C@H]2C(=O)O[C@H](C(C)(C)C)C[C@@H](C)C[C@H](O)[C@H](C)C(=O)N(C)CCC(=O)N[C@@H](Cc2ccc(OC)cc2)C(=O)N(C)[C@@H](C)C(=O)N1C,IC50,HCT-116 [1],3100 nM
CC[C@H](C)[C@H]1C(=O)N2CCC[C@H]2C(=O)O[C@H](C(C)(C)C)C[C@@H](C)C[C@H](O)[C@H](C)C(=O)N2CCC(CC2)C(=O)N[C@@H](Cc2ccc(OC)cc2)C(=O)N(C)[C@@H](C)C(=O)N1C,IC50,HCT-116 [1],120 nM
CC[C@H](C)[C@H]1C(=O)N2CCC[C@H]2C(=O)O[C@H](C(C)(C)C)C[C@@H](C)C[C@H](O)[C@H](C)C(=O)N2CCC(CC2)C(=O)N[C@@H](Cc2ccc(-c3ccccc3)cc2)C(=O)N(C)[C@@H](C)C(=O)N1C,GI50,MCF7,> 1000 nM
same,GI50,MKN-74,8 nM
same,GI50,U-87 MG,12 nM
same,GI50,786-0,120 nM
same,GI50,BXPC-3,4 nM
same,GI50,[2],23 nM
same,metabolised at 35 min,[4],84%
same,GI50,Huh-7,6.8 nM
same,GI50,HCT-116 [3],11 nM
same,IC50,HCT-116 [1],1.1 nM
same,metabolised at 35 min,[5],85%
same,GI50,A549,6.3 nM
same,GI50,SK-OV-3,18 nM
COc1ccc(C[C@@H]2NC(=O)C3CCN(CC3)C(=O)[C@@H](C)[C@@H](O)C[C@H](C)C[C@@H](C(C)(C)C)OC(=O)[C@@H]3CCCN3C(=O)[C@H](Cc3ccccc3)N(C)C(=O)[C@H](C)N(C)C2=O)cc1,IC50,HCT-116 [1],710 nM
CC[C@H](C)[C@H]1C(=O)N2CCC[C@H]2C(=O)O[C@H](C(C)(C)C)C[C@@H](C)C[C@H](O)[C@H](C)C(=O)NCc2cccc(c2)C(=O)N[C@@H](Cc2ccc(OC)cc2)C(=O)N(C)[C@@H](C)C(=O)N1C,IC50,HCT-116 [1],820 nM
COc1ccc(C[C@@H]2NC(=O)C3CCN(CC3)C(=O)[C@@H](C)[C@@H](O)C[C@H](C)C[C@@H](C(C)(C)C)OC(=O)[C@@H]3CCCN3C(=O)[C@H](C(C)C)N(C)C(=O)[C@H](C)N(C)C2=O)cc1,IC50,HCT-116 [1],130 nM
CC[C@H](C)[C@H]1C(=O)N2CCC[C@H]2C(=O)O[C@H](C(C)(C)C)C[C@@H](C)C[C@H](O)[C@H](C)C(=O)NCCC(=O)N[C@@H](Cc2ccc(OC)cc2)C(=O)N(C)[C@@H](C)C(=O)N1C,IC50,HCT-116 [1],3400 nM
CC[C@H](C)[C@H]1C(=O)N2CCC[C@H]2C(=O)O[C@H](C(C)(C)C)C[C@@H](C)C[C@H](O)[C@H](C)C(=O)N(C)Cc2cccc(c2)C(=O)N[C@@H](Cc2ccc(OC)cc2)C(=O)N(C)[C@@H](C)C(=O)N1C,IC50,HCT-116 [1],220 nM
CC[C@H](C)[C@H]1C(=O)N2CCC[C@H]2C(=O)O[C@H](C(C)(C)C)C[C@@H](C)C[C@H](O)[C@H](C)C(=O)NCCCC(=O)N[C@@H](Cc2ccc(OC)cc2)C(=O)N(C)[C@@H](C)C(=O)N1C,IC50,HCT-116 [1],2600 nM
CC[C@H](C)[C@H]1C(=O)N2CCC[C@H]2C(=O)O[C@H](C(C)(C)C)C[C@@H](C)C[C@H](O)[C@H](C)C(=O)N2CCC(CC2)C(=O)N[C@@H](Cc2ccc(Cl)cc2)C(=O)N(C)[C@@H](C)C(=O)N1C,GI50,MCF7,> 1000 nM
same,GI50,MKN-74,200 nM
same,GI50,U-87 MG,320 nM
same,GI50,786-0,> 1000 nM
same,GI50,BXPC-3,80 nM
same,GI50,[2],480 nM
same,GI50,Huh-7,180 nM
same,GI50,HCT-116 [3],210 nM
same,IC50,HCT-116 [1],69 nM
same,GI50,A549,190 nM
same,GI50,SK-OV-3,410 nM
CC[C@H](C)[C@H]1C(=O)N2CCC[C@H]2C(=O)O[C@H](C(C)(C)C)C[C@@H](C)C[C@H](O)[C@H](C)C(=O)N2CCC(CC2)C(=O)N[C@@H](Cc2ccccc2)C(=O)N(C)[C@@H](C)C(=O)N1C,IC50,HCT-116 [1],490 nM
CC[C@H](C)[C@H]1C(=O)N2CCC[C@H]2C(=O)O[C@H](C(C)(C)C)C[C@@H](C)C[C@H](O)[C@H](C)C(=O)N(C)CCCC(=O)N[C@@H](Cc2ccc(OC)cc2)C(=O)N(C)[C@@H](C)C(=O)N1C,IC50,HCT-116 [1],340 nM
COc1ccc(C[C@@H]2NC(=O)C3CCN(CC3)C(=O)[C@@H](C)[C@@H](O)C[C@H](C)C[C@@H](C(C)(C)C)OC(=O)[C@@H]3CCCN3C(=O)[C@H](C)N(C)C(=O)[C@H](C)N(C)C2=O)cc1,IC50,HCT-116 [1],7500 nM

# Source: ChEMBL document CHEMBL4011655, “Conformation-Based Design and Synthesis of Apratoxin A Mimetics Modified at the α,β-Unsaturated Thiazoline Moiety” (J Med Chem, 2017)
